Source: ChEMBL document CHEMBL3992568, “Discovery of Antimalarial Azetidine-2-carbonitriles That Inhibit P. falciparum Dihydroorotate Dehydrogenase” (ACS Med Chem Lett, 2017)

Experiments:
[1] = Initial concentration in CD-1 mouse at 1 mg/kg, iv or 5 mg/kg, po administered as single dose; assay type: ADME, organism-based; settings: in vivo
In short: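 Female CD-1 mice, single dose. Oral formulation: 70% PEG300/30% (5% dextrose in water) at 0.5 mg/mL. Intravenous formulation: 5% DMSO/10% cremophor/85% water at 0.25 mg/mL. Parameters from non-compartmental analysis.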

[2] = test system: Mus musculus; test: Dose normalized AUC (0 to infinity) in CD-1 mouse at 5 mg/kg, po administered as single dose; assay type: ADME, organism-based; settings: in vivo

C0 [1]: 4.9 µM
AUC/dose [2]: > 54.3 µM·h
Compound: CCCNC(=O)N1[C@H](C#N)[C@H](c2ccc(-c3ccc(C(F)(F)F)c(C(F)(F)F)c3)cc2)[C@H]1CO
